Measured values taken from ChEMBL document CHEMBL1145964, “Antineoplastic agents. 487. Synthesis and biological evaluation of the antineoplastic agent 3,4-methylenedioxy-5,4'-dimethoxy-3'-amino-Z-stilbene and derived amino acid amides” (J Med Chem, 2003).
In brackets after ≈: the same amount, converted by molar mass. Several values for one entry are separate records, joined by “and”; a condition that tells them apart may be missing. Equal entries are not always repeated.

How the values were obtained:
[1] = Inhibitory activity against colon KM2OL2 cell line; assay type: functional; details: Homo sapiens
[2] = Inhibitory activity against CNS SF-295 cell line; assay type: functional; details: Homo sapiens
[3] = Inhibitory activity against prostate DU145 cell line; assay type: functional; details: Homo sapiens, DU-145
[4] = Inhibitory activity against pancreatic BXPC-3 cell line; assay type: functional; details: Homo sapiens
[5] = molecular target: Tubulin alpha chain (Sus scrofa) (UniProt P02550); assay: Percent inhibitory activity (100 uM) against colchicine binding to tubulin […]; details: Homo sapiens
Sequence of Tubulin alpha chain (Sus scrofa) (P02550 whole entry, looked up): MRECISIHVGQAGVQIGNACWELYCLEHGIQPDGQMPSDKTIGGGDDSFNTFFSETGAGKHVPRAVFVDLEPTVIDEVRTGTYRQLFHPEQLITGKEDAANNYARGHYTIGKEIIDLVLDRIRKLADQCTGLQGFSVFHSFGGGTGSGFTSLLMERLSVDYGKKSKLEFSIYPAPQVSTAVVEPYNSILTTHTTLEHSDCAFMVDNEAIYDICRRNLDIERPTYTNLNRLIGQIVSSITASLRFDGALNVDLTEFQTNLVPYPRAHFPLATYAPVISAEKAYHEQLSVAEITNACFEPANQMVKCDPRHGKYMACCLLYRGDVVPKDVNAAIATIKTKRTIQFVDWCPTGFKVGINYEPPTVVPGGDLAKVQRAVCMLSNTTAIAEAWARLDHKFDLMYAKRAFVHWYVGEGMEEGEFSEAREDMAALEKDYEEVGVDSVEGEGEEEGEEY
Outline: (§1)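 Cell-free colchicine-binding test: reaction mixtures held 1.0 µM tubulin, 5.0 µM [³H]colchicine and inhibitor at the stated level; percent inhibition of radiolabel binding recorded.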

Tubulin [6] = assay: Inhibitory activity against tubulin (1.0 mg/mL) assembly was determined; details: Homo sapiens
MCF7 [7] = assay: Mitotic index in MCF-7 breast cancer cells was determined; assay type: functional, Homo sapiens
MCF7 [8] = assay: Inhibitory activity against breast MCF-7 cell line; assay type: functional; details: Homo sapiens
[9] = Inhibitory activity against lung NSC NCI-H460 cell line; assay type: functional; details: Homo sapiens
P388 = assay: Inhibitory activity against leukemia P388 cell line; assay type: functional; details: Mus musculus, read-out: ED50 (the source's name)
Tubulin [10] = assay: Inhibitory activity against tubulin (1.0 mg/mL) assembly was determined; details: Homo sapiens; remark: listed apart in the source
[11] = Inhibitory activity against pancreatic cell line BXPC-3; assay type: functional; details: Homo sapiens
MCF7 [12] = assay: Inhibitory activity against breast cancer cell line MCF-7; assay type: functional; details: Homo sapiens
[13] = Inhibitory activity against prostate DU145; assay type: functional; details: Homo sapiens, DU-145, Prostate gland
[14] = molecular target: Tubulin alpha chain (Sus scrofa) (UniProt P02550); assay: Percent inhibitory activity (20 uM) against colchicine binding to tubulin […]; details: Homo sapiens; outline: as §1
[15] = molecular target: Tubulin alpha chain (Sus scrofa) (UniProt P02550); assay: Percent inhibitory activity (2 uM) against colchicine binding to tubulin […]; details: Homo sapiens
Outline: (§2)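 Binding of [³H]colchicine to purified tubulin, not a cell assay: reaction mixtures held 1.0 µM tubulin, 5.0 µM [³H]colchicine and test compound at 2 or 5 µM as indicated. Read-out is percent inhibition of colchicine binding.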

[16] = molecular target: Tubulin alpha chain (Sus scrofa) (UniProt P02550); assay: Percent inhibitory activity (5 uM) against colchicine binding to tubulin […]; details: Homo sapiens; outline: as §2
Mus musculus = species: Mus musculus; assay: Inhibitory activity against murine colon 26 adenocarcinoma cell; assay type: functional
[17] = molecular target: Tubulin alpha chain (Sus scrofa) (UniProt P02550); assay: Percent inhibitory activity (5 uM) against colchicine binding to […]; details: Homo sapiens

In the case of COc1ccc(/C=C\c2cc(OC)c3c(c2)OCO3)cc1NC(=O)C(N)Cc1c[nH]c2ccccc12 (stereo not given), the GI50 [1] is reported as 0.018 µg/mL (≈ 0.0371 µM), the GI50 [2] is reported as 0.042 µg/mL (≈ 0.0865 µM) and the GI50 [3] is reported as 0.04 µg/mL (≈ 0.0824 µM). For the same compound, the GI50 [4] was 0.044 µg/mL (≈ 0.0906 µM), the inhibition [5] was 16% and the IC50 (Tubulin [6]) was > 40 µM. The Mitotic index (MCF7 [7]) was 57, the GI50 (MCF7 [8]) was 0.035 µg/mL (≈ 0.0721 µM) and the GI50 [9] was 0.053 µg/mL (≈ 0.109 µM). The EC50 (P388) was 0.0653 µg/mL (≈ 0.134 µM).
Compound COc1ccc(/C=C\c2cc(OC)c3c(c2)OCO3)cc1NC(=O)C(N)Cc1ccccc1 (stereo not given) has a GI50 [1] of 0.034 µg/mL (≈ 0.0761 µM), a GI50 [2] of 1.7 µg/mL (≈ 3.81 µM) and a GI50 [3] of 0.04 µg/mL (≈ 0.0896 µM). The GI50 [4] was 0.2 µg/mL (≈ 0.448 µM), the inhibition [5] was 16% and the IC50 (Tubulin [6]) was > 40 µM. For the same compound, the Mitotic index (MCF7 [7]) was 52, the GI50 (MCF7 [8]) was 0.044 µg/mL (≈ 0.0985 µM) and the GI50 [9] was 0.044 µg/mL (≈ 0.0985 µM). The EC50 (P388) was 0.0585 µg/mL (≈ 0.131 µM).
COc1ccc(/C=C\c2cc(OC)c3c(c2)OCO3)cc1[N+](=O)[O-] gave a GI50 [1] of 0.45 µg/mL (≈ 1.37 µM), an IC50 (Tubulin [10]) of 0.39 µM and a GI50 [11] of 0.38 µg/mL (≈ 1.15 µM). For the same compound, the GI50 [2] was 0.33 µg/mL (≈ 1 µM), the GI50 (MCF7 [12]) was 0.36 µg/mL (≈ 1.09 µM) and the GI50 [13] was 0.64 µg/mL (≈ 1.94 µM). The GI50 [9] was 0.35 µg/mL (≈ 1.06 µM) and the EC50 (P388) was 0.227 µg/mL (≈ 0.689 µM).
For COc1ccc(/C=C/c2cc(OC)c3c(c2)OCO3)cc1[N+](=O)[O-], the GI50 [1] was > 10 µg/mL, the GI50 [2] was 4.6 µg/mL (≈ 14 µM) and the GI50 [3] was > 10 µg/mL. For the same compound, the GI50 [4] was > 10 µg/mL, the GI50 (MCF7 [8]) was > 10 µg/mL and the GI50 [9] was > 10 µg/mL. For the same compound, the EC50 (P388) was > 10 µg/mL.
For COc1ccc(/C=C\c2cc(OC)c3c(c2)OCO3)cc1NC(=O)CN, the GI50 [1] was 0.012 µg/mL (≈ 0.0337 µM), the GI50 [2] was 0.059 µg/mL (≈ 0.166 µM) and the GI50 [3] was 0.0028 µg/mL (≈ 0.00786 µM). It also gave a GI50 [4] of 0.025 µg/mL (≈ 0.0702 µM), an inhibition [5] of 66% and an inhibition [14] of 31%. The IC50 (Tubulin [6]) was > 40 µM, the Mitotic index (MCF7 [7]) was 52 and the GI50 (MCF7 [8]) was 0.014 µg/mL (≈ 0.0393 µM). For the same compound, the GI50 [9] was 0.0042 µg/mL (≈ 0.0118 µM) and the EC50 (P388) was 0.0199 µg/mL (≈ 0.0558 µM).
For COc1ccc(/C=C\c2cc(OC)c3c(c2)OCO3)cc1N.Cl, the GI50 [1] was 0.035 µg/mL, the GI50 [2] was 0.0082 µg/mL and the GI50 [3] was 0.0082 µg/mL. It also gave a GI50 [4] of 0.075 µg/mL, a GI50 (MCF7 [8]) of 0.0042 µg/mL and a GI50 [9] of 0.0057 µg/mL. For the same compound, the EC50 (P388) was 0.0388 µg/mL.
For COc1ccc(/C=C\c2cc(OC)c3c(c2)OCO3)cc1O [Combretastatin A-2], the GI50 [1] was 0.47 µg/mL (≈ 1.57 µM), the GI50 [2] was 0.0083 µg/mL (≈ 0.0276 µM) and the inhibition [15] was 79%. The GI50 [3] was 0.0054 µg/mL (≈ 0.018 µM), the GI50 [4] was 0.014 µg/mL (≈ 0.0466 µM) and the GI50 (MCF7 [8]) was 0.0042 µg/mL (≈ 0.014 µM). The inhibition [16] was 92%, the GI50 [9] was 0.043 µg/mL (≈ 0.143 µM) and the EC50 (P388) was 0.016 µg/mL (≈ 0.0533 µM).
COc1ccc(/C=C\c2cc(OC)c3c(c2)OCO3)cc1NC(=O)C(N)Cc1ccc(O)cc1 (stereo not given) showed a GI50 [1] of 0.022 µg/mL (≈ 0.0476 µM), a GI50 [2] of 0.0097 µg/mL (≈ 0.021 µM) and a GI50 [3] of 0.018 µg/mL (≈ 0.0389 µM). For the same compound, the GI50 [4] was 0.0067 µg/mL (≈ 0.0145 µM), the inhibition [5] was 19% and the IC50 (Tubulin [6]) was > 40 µM. The Mitotic index (MCF7 [7]) was 44, the GI50 (MCF7 [8]) was 0.035 µg/mL (≈ 0.0757 µM) and the GI50 [9] was 0.012 µg/mL (≈ 0.0259 µM). The EC50 (P388) was 0.0475 µg/mL (≈ 0.103 µM).
For COc1ccc(/C=C\c2cc(OC)c3c(c2)OCO3)cc1NC(=O)C(N)CO (stereo not given), the GI50 [1] was 0.019 µg/mL (≈ 0.0492 µM), the GI50 [2] was 0.049 µg/mL (≈ 0.127 µM) and the GI50 [3] was 0.014 µg/mL (≈ 0.0362 µM). The GI50 [4] was 0.027 µg/mL (≈ 0.0699 µM), the inhibition [5] was 64% and the inhibition [14] was 22%. The IC50 (Tubulin [6]) was > 40 µM, the Mitotic index (MCF7 [7]) was 35 and the GI50 (MCF7 [8]) was 0.017 µg/mL (≈ 0.044 µM). It also gave a GI50 [9] of 0.042 µg/mL (≈ 0.109 µM) and an EC50 (P388) of 0.172 µg/mL (≈ 0.445 µM).
COc1ccc(/C=C\c2cc(OC)c3c(c2)OCO3)cc1N [listing 1 of 2 here] gave an IC50 (Tubulin [6]) of 3.1 µM, a GI50 (MCF7 [8]) of 0.0047 µg/mL (≈ 0.0157 µM) and a GI50 [9] of 0.005 µg/mL (≈ 0.0167 µM).
For COc1ccc(/C=C/c2cc(OC)c3c(c2)OCO3)cc1P(=O)([O-])O.[Na+], the GI50 [1] was 3.8 µg/mL, the GI50 [2] was 0.042 µg/mL and the GI50 [3] was 0.053 µg/mL. For the same compound, the GI50 [4] was 2.1 µg/mL, the GI50 (MCF7 [8]) was 0.045 µg/mL and the GI50 [9] was 0.41 µg/mL. It also gave an EC50 (P388) of 0.025 µg/mL.
Compound COc1ccc(/C=C\c2cc(OC)c3c(c2)OCO3)cc1NC(=O)C(N)C(C)C (stereo not given) has a GI50 [1] of 0.019 µg/mL (≈ 0.0477 µM), a GI50 [2] of 0.055 µg/mL (≈ 0.138 µM) and a GI50 [3] of 0.036 µg/mL (≈ 0.0903 µM). For the same compound, the GI50 [4] was 0.012 µg/mL (≈ 0.0301 µM), the inhibition [5] was 14% and the IC50 (Tubulin [6]) was > 40 µM. It also gave a Mitotic index (MCF7 [7]) of 48, a GI50 (MCF7 [8]) of 0.037 µg/mL (≈ 0.0929 µM) and a GI50 [9] of 0.064 µg/mL (≈ 0.161 µM). It also gave an EC50 (P388) of 0.306 µg/mL (≈ 0.768 µM).
In the case of COc1ccc(/C=C\c2cc(OC)c(OC)c(OC)c2)cc1O [COMBRETASTATIN A4], the IC50 (Mus musculus) is reported as 0.018 µM, the IC50 (Tubulin [6]) is reported as 2.1 µM and the Mitotic index (MCF7 [7]) is reported as 57.
In the case of COc1ccc(/C=C\c2cc(OC)c3c(c2)OCO3)cc1N [listing 2 of 2 here], the inhibition [15] is reported as 84% and 87%, the inhibition [16] is reported as 94% and the inhibition [17] is reported as 95%.
Work on COc1ccc(/C=C\c2cc(OC)c(OC)c(OC)c2)cc1N yielded an IC50 (Mus musculus) of 0.0051 µM.
COc1ccc(/C=C\c2cc(OC)c3c(c2)OCO3)cc1NC(=O)C(N)CS (stereo not given) showed a GI50 [1] of 0.055 µg/mL (≈ 0.137 µM), a GI50 [2] of 0.037 µg/mL (≈ 0.0919 µM) and a GI50 [3] of 0.0046 µg/mL (≈ 0.0114 µM). The GI50 [4] was 0.2 µg/mL (≈ 0.497 µM), the inhibition [5] was 15% and the IC50 (Tubulin [6]) was > 40 µM. It also gave a Mitotic index (MCF7 [7]) of 42, a GI50 (MCF7 [8]) of 0.05 µg/mL (≈ 0.124 µM) and a GI50 [9] of 0.032 µg/mL (≈ 0.0795 µM). It also gave an EC50 (P388) of 0.332 µg/mL (≈ 0.825 µM).
